ChEMBL document CHEMBL1811823, “Quinazolinone linked pyrrolo[2,1-c][1,4]benzodiazepine (PBD) conjugates: Design, synthesis and biological evaluation as potential anticancer agents” (2010)
Calls of active or inactive are those of the source. The rule behind the calls is not given here.

Experiments:
OVCAR-3 = test: Growth inhibition of human OVCAR3 cells by NCI anti-cancer screening method; assay type: functional
MOLT-4 = test: Growth inhibition of human MOLT4 cells by NCI anti-cancer screening method; assay type: functional
LOX IMVI = test: Growth inhibition of human LOXIMVI cells by NCI anti-cancer screening method; assay type: functional
NCI [1] = test: Growth inhibition of human Hs 578T cells by NCI anti-cancer screening method; assay type: functional
K562 = test: Growth inhibition of human K562 cells by NCI anti-cancer screening method; assay type: functional
ACHN = test: Growth inhibition of human ACHN cells by NCI anti-cancer screening method; assay type: functional
NCI-H23 = test: Growth inhibition of human NCI-H23 cells by NCI anti-cancer screening method; assay type: functional
OVCAR-4 = test: Growth inhibition of human OVCAR4 cells by NCI anti-cancer screening method; assay type: functional
HCT-116 = test: Growth inhibition of human HCT116 cells by NCI anti-cancer screening method; assay type: functional
M14 = test: Growth inhibition of human M14 cells by NCI anti-cancer screening method; assay type: functional
HT-29 = test: Growth inhibition of human HT-29 cells by NCI anti-cancer screening method; assay type: functional
A-375 [2] = test: Increase in cytochrome C release in human A375 cells at 4 uM after 24 hrs by Western blot; assay type: functional, cell-based
In short: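 Western blot of A375 cell lysates after 24 h exposure at 4 µM, with 30 µg protein/lane on 12% SDS-PAGE and transfer to PVDF. Probed overnight at 4 °C with anti-cytochrome c (1:500), then HRP secondary and chemiluminescence. β-actin was the loading control; untreated and DMSO-only cells served as controls.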

PC-3 = test: Growth inhibition of human PC3 cells by NCI anti-cancer screening method; assay type: functional
SF-268 = test: Growth inhibition of human SF268 cells by NCI anti-cancer screening method; assay type: functional
IGROV-1 = test: Growth inhibition of human IGROV1 cells by NCI anti-cancer screening method; assay type: functional
SK-MEL-2 = test: Growth inhibition of human SK-MEL-2 cells by NCI anti-cancer screening method; assay type: functional
UACC-62 = test: Growth inhibition of human UACC62 cells by NCI anti-cancer screening method; assay type: functional
SNB-75 = test: Growth inhibition of human SNB75 cells by NCI anti-cancer screening method; assay type: functional
EKVX = test: Growth inhibition of human EKVX cells by NCI anti-cancer screening method; assay type: functional
MCF7 = test: Growth inhibition of human MCF7 cells by NCI anti-cancer screening method; assay type: functional
SK-MEL-5 = test: Growth inhibition of human SK-MEL-5 cells by NCI anti-cancer screening method; assay type: functional
NCI-H460 = test: Growth inhibition of human NCI-H460 cells by NCI anti-cancer screening method; assay type: functional
A-375 [3] = test: Increase in p53 protein expression in human A375 cells at 4 uM after 24 hrs by Western blot; assay type: functional, cell-based
In short: (§1)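 A375 cells (DMEM, 10% FCS, 37 °C, 5% CO2) were treated at 4 µM for 24 h. Lysates were loaded at 30 µg protein/lane on 12% SDS-PAGE and transferred to PVDF. Membranes were blocked 2 h in TBST, incubated with primary antibody overnight at 4 °C (p53 1:100, p27 1:500, NF-κB p65 1:500), then HRP secondary 1 h, with chemiluminescent detection. β-actin was the loading control; untreated and DMSO controls were run.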

A-375 [4] = test: Decrease in Bcl-2 mRNA expression in human A375 cells at 4 uM after 24 hrs by RT-PCR
UO-31 = test: Growth inhibition of human UO31 cells by NCI anti-cancer screening method; assay type: functional
Malme-3M = test: Growth inhibition of human MALME-3M cells by NCI anti-cancer screening method; assay type: functional
A-375 [5] = test: Decrease in CDK2 protein expression in human A375 cells at 4 uM after 24 hrs by Western blot; assay type: functional, cell-based
In short: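 A375 cells treated at 4 µM for 24 h, lysed, protein quantified by Bradford. 30 µg/lane run on 12% SDS-PAGE and transferred to PVDF. Blocked 2 h in TBST with 5% blocker. Probed with rabbit polyclonal CDK2 antibody (1:500) overnight at 4 °C, then HRP secondary (1:2000) 1 h. Chemiluminescent detection; β-tubulin loading control; untreated and DMSO controls.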

A-375 [6] = test: Increase in p21 mRNA expression in human A375 cells at 4 uM after 24 hrs by RT-PCR; assay type: functional, cell-based
In short: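 RT-PCR on RNA from A375 cells treated 24 h at 4 µM, using Bcl-2- or p21-specific primers with GAPDH as internal control. Products were visualized on 1% agarose gels stained with ethidium bromide. Untreated and DMSO-treated cells served as controls.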

T47D = test: Growth inhibition of human T47D cells by NCI anti-cancer screening method; assay type: functional
HOP-92 = test: Growth inhibition of human HOP92 cells by NCI anti-cancer screening method; assay type: functional
HCT-15 = test: Growth inhibition of human HCT15 cells by NCI anti-cancer screening method; assay type: functional
SK-OV-3 = test: Growth inhibition of human SKOV3 cells by NCI anti-cancer screening method; assay type: functional
HL-60 = test: Growth inhibition of human HL-60(TB) cells by NCI anti-cancer screening method; assay type: functional
In short: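 Cells grown in RPMI 1640 with 10% FBS and 2 mM L-glutamine were plated at a density set by doubling time. They were held 24 h at 37 °C in 5% CO2 before drug was added, then exposed continuously for 48 h. Cells were fixed with cold TCA (10% final) for 60 min at 4 °C and stained with 0.4% SRB. Bound dye was eluted in 10 mM Tris base and read at 540 nm. Percent growth was taken versus control wells.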

KM12 = test: Growth inhibition of human KM12 cells by NCI anti-cancer screening method; assay type: functional
A-375 [7] = test: Increase in p27 protein expression in human A375 cells at 4 uM after 24 hrs by Western blot; assay type: functional, cell-based; in short: as §1
NCI [8] = test: Growth inhibition of human […] cells by NCI anti-cancer screening method; assay type: functional
A-375 [9] = test: Induction of apoptosis in human A375 cells assessed as sub-G1 phase accumulation at 4 uM after 24 hrs by propidium iodide staining based flow cytometry; assay type: functional
In short: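 A375 cells (5×10^5 per 60 mm dish) were grown 24 h, then treated 24 h at 0–4 µM. Cells were harvested with trypsin-EDTA, fixed in ice-cold 70% ethanol for 30 min at 4 °C, treated with RNase A (1 mg/ml) for 30 min at 37 °C, and stained with propidium iodide. Cell-cycle distribution, including the sub-G1 fraction, was measured by flow cytometry. DMSO-exposed cells were the control.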

SW-620 = test: Growth inhibition of human SW620 cells by NCI anti-cancer screening method; assay type: functional
TK-10 = test: Growth inhibition of human TK10 cells by NCI anti-cancer screening method; assay type: functional
U-251 = test: Growth inhibition of human U251 cells by NCI anti-cancer screening method; assay type: functional

COc1cc2c(cc1OCCCCCOc1ccc(-n3c(C)nc4ccccc4c3=O)cc1)N=C[C@@H]1CCCN1C2=O
GI50 (OVCAR-3): 200 nM | GI50 (MOLT-4): 190 nM | GI50 (LOX IMVI): 150 nM | GI50 (NCI [1]): 160 nM | GI50 (K562): 60 nM | GI50 (ACHN): 290 nM | GI50 (NCI-H23): 230 nM | GI50 (OVCAR-4): 370 nM | GI50 (HCT-116): 150 nM | GI50 (M14): 170 nM | GI50 (HT-29): 260 nM | Activity (A-375 [2]): Active | GI50 (PC-3): 290 nM | GI50 (SF-268): 260 nM | GI50 (IGROV-1): 180 nM | GI50 (SK-MEL-2): 420 nM | GI50 (UACC-62): 160 nM | GI50 (SNB-75): 380 nM | GI50 (EKVX): 870 nM | GI50 (MCF7): 170 nM | GI50 (SK-MEL-5): 160 nM | GI50 (NCI-H460): 200 nM | Activity (A-375 [3]): Active | Decrease in Bcl-2 mRNA expression (A-375 [4]): Active | GI50 (UO-31): 360 nM | GI50 (Malme-3M): 230 nM | Activity (A-375 [5]): Active | Activity (A-375 [6]): Active | GI50 (T47D): 170 nM | GI50 (HOP-92): 350 nM | GI50 (HCT-15): 1090 nM | GI50 (SK-OV-3): 430 nM | GI50 (HL-60): 180 nM | GI50 (KM12): 170 nM | Activity (A-375 [7]): Active | GI50 (NCI [8]): 190 nM | Activity (A-375 [9]): 31.52% | GI50 (SW-620): 160 nM | GI50 (TK-10): 310 nM | GI50 (U-251): 160 nM
